Results: ChEMBL document CHEMBL1124366, “Synthesis and biological properties of N63-carboxamides of teicoplanin antibiotics. Structure-activity relationships” (J Med Chem, 1989)
≈ marks a conversion by molar mass, not a printed value.

Columns and labels:
Assay type in all cases: functional
[1] = system: Staphylococcus epidermidis; test: In vitro minimum inhibitory concentration against Staphylococcus epidermis ATCC 12228
[2] = system: Enterococcus faecalis; test: In vitro minimum inhibitory concentration against Streptococcus faecalis ATCC 7080
[3] = system: Streptococcus pneumoniae; test: In vitro minimum inhibitory concentration against Streptococcus pneumoniae UC41
[4] = system: Streptococcus pyogenes; test: In vitro minimum inhibitory concentration against Streptococcus pyogenes C 203
[5] = system: Streptococcus pyogenes; test: In vivo effective dose given perorally to mice infected with Streptococcus pyogenes C 203; details: po
In short: (§1)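 Mice (five per treatment group, five groups) infected intraperitoneally with about 10⁵ cells of Strep. pyogenes C 203, about 100× the LD50. ED50 (mg/kg) was calculated from the percentage of mice surviving at each dose on day 7.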

[6] = system: Staphylococcus aureus; test: In vitro minimum inhibitory concentration against Staphylococcus aureus Tour
[7] = system: Streptococcus pyogenes; test: Subcutaneously administration into mice infected with Streptococcus pyogenes C 203; details: sc; in short: as §1
[8] = system: Staphylococcus haemolyticus; test: In vitro minimum inhibitory concentration against Staphylococcus hemolyticus 602 cell line; details: strain 602

Structure (SMILES) | MIC [1] | MIC [2] | MIC [3] | MIC [4] | ED50 [5] | MIC [6] | ED50 [7] | MIC [8]
CC(=O)N[C@@H]1[C@H](O[C@@H]2c3ccc(c(Cl)c3)Oc3cc4cc(c3O[C@@H]3O[C@@H](CO)[C@@H](O)[C@H](O)[C@@H]3NC(=O)CCCCCCC(C)C)Oc3ccc(cc3Cl)C[C@H]3NC(=O)[C@H](N)c5ccc(O)c(c5)Oc5cc(O)cc(c5)[C@H](NC3=O)C(=O)N[C@H]4C(=O)N[C@H]3C(=O)N[C@@H]2C(=O)N[C@H](C(=O)NCCCCN(C)C)c2cc(O)cc(O[C@H]4O[C@H](CO)[C@@H](O)[C@@H](O)[C@@H]4O)c2-c2cc3ccc2O)O[C@@H](CO)[C@@H](O)[C@@H]1O | 0.06 µg/mL (≈ 0.0303 µM) | 0.12 µg/mL (≈ 0.0607 µM) | 0.12 µg/mL (≈ 0.0607 µM) | 0.06 µg/mL (≈ 0.0303 µM) | 90 mg/kg | 0.12 µg/mL (≈ 0.0607 µM) | 0.1 mg/kg | 0.25 µg/mL (≈ 0.126 µM)
CCCCC/C=C/CCC(=O)N[C@@H]1[C@H](Oc2c3cc4cc2Oc2ccc(cc2Cl)[C@@H](O[C@@H]2O[C@@H](CO)[C@@H](O)[C@H](O)[C@@H]2NC(C)=O)[C@@H]2NC(=O)[C@H](NC(=O)[C@@H]4NC(=O)[C@H]4NC(=O)[C@@H](Cc5ccc(c(Cl)c5)O3)NC(=O)[C@H](N)c3ccc(O)c(c3)Oc3cc(O)cc4c3)c3ccc(O)c(c3)-c3c(O[C@H]4O[C@H](CO)[C@@H](O)[C@@H](O)[C@@H]4O)cc(O)cc3[C@@H](C(=O)NC3CCNCC3)NC2=O)O[C@@H](CO)[C@@H](O)[C@@H]1O | 0.12 µg/mL (≈ 0.0612 µM) | 0.12 µg/mL (≈ 0.0612 µM) | 0.06 µg/mL (≈ 0.0306 µM) | 0.06 µg/mL (≈ 0.0306 µM) | 89.6 mg/kg | 0.12 µg/mL (≈ 0.0612 µM) | 0.08 mg/kg | 1 µg/mL (≈ 0.51 µM)
CC(=O)N[C@@H]1[C@H](O[C@@H]2c3ccc(c(Cl)c3)Oc3cc4cc(c3O[C@@H]3O[C@@H](CO)[C@@H](O)[C@H](O)[C@@H]3NC(=O)CCCCCCC(C)C)Oc3ccc(cc3Cl)C[C@H]3NC(=O)[C@H](N)c5ccc(O)c(c5)Oc5cc(O)cc(c5)[C@H](NC3=O)C(=O)N[C@H]4C(=O)N[C@H]3C(=O)N[C@@H]2C(=O)N[C@H](C(=O)NCCN(C)C)c2cc(O)cc(O[C@H]4O[C@H](CO)[C@@H](O)[C@@H](O)[C@@H]4O)c2-c2cc3ccc2O)O[C@@H](CO)[C@@H](O)[C@@H]1O | 0.06 µg/mL (≈ 0.0308 µM) | 0.12 µg/mL (≈ 0.0615 µM) | 0.06 µg/mL (≈ 0.0308 µM) | 0.06 µg/mL (≈ 0.0308 µM) | 140 mg/kg | 0.12 µg/mL (≈ 0.0615 µM) | 0.09 mg/kg | 0.12 µg/mL (≈ 0.0615 µM)
CNCCCN(C)C(=O)[C@H]1NC(=O)[C@H]2NC(=O)[C@H](NC(=O)[C@@H]3NC(=O)[C@H]4NC(=O)[C@@H](Cc5ccc(c(Cl)c5)Oc5cc3cc(c5O[C@@H]3O[C@@H](CO)[C@@H](O)[C@H](O)[C@@H]3NC(=O)CCCCCCC(C)C)Oc3ccc(cc3Cl)[C@H]2O[C@@H]2O[C@@H](CO)[C@@H](O)[C@H](O)[C@@H]2NC(C)=O)NC(=O)[C@H](N)c2ccc(O)c(c2)Oc2cc(O)cc4c2)c2ccc(O)c(c2)-c2c(O[C@H]3O[C@H](CO)[C@@H](O)[C@@H](O)[C@@H]3O)cc(O)cc21 | 0.06 µg/mL (≈ 0.0306 µM) | 0.12 µg/mL (≈ 0.0611 µM) | 0.12 µg/mL (≈ 0.0611 µM) | 0.06 µg/mL (≈ 0.0306 µM) | > 300 mg/kg | 0.12 µg/mL (≈ 0.0611 µM) | 0.13 mg/kg | 0.25 µg/mL (≈ 0.127 µM)
CC(=O)N[C@@H]1[C@H](O[C@@H]2c3ccc(c(Cl)c3)Oc3cc4cc(c3O[C@@H]3O[C@@H](CO)[C@@H](O)[C@H](O)[C@@H]3NC(=O)CCCCCCC(C)C)Oc3ccc(cc3Cl)C[C@H]3NC(=O)[C@H](N)c5ccc(O)c(c5)Oc5cc(O)cc(c5)[C@H](NC3=O)C(=O)N[C@H]4C(=O)N[C@H]3C(=O)N[C@@H]2C(=O)N[C@H](C(=O)NCCCCCCN)c2cc(O)cc(O[C@H]4O[C@H](CO)[C@@H](O)[C@@H](O)[C@@H]4O)c2-c2cc3ccc2O)O[C@@H](CO)[C@@H](O)[C@@H]1O | 0.06 µg/mL (≈ 0.0303 µM) | 0.12 µg/mL (≈ 0.0607 µM) | 0.12 µg/mL (≈ 0.0607 µM) | 0.06 µg/mL (≈ 0.0303 µM) | > 300 mg/kg | 0.12 µg/mL (≈ 0.0607 µM) | 0.14 mg/kg | 0.12 µg/mL (≈ 0.0607 µM)
CC(=O)N[C@@H]1[C@H](O[C@@H]2c3ccc(c(Cl)c3)Oc3cc4cc(c3O[C@@H]3O[C@@H](CO)[C@@H](O)[C@H](O)[C@@H]3NC(=O)CCCCCCC(C)C)Oc3ccc(cc3Cl)C[C@H]3NC(=O)[C@H](N)c5ccc(O)c(c5)Oc5cc(O)cc(c5)[C@H](NC3=O)C(=O)N[C@H]4C(=O)N[C@H]3C(=O)N[C@@H]2C(=O)N[C@H](C(=O)NCCCN)c2cc(O)cc(O[C@H]4O[C@H](CO)[C@@H](O)[C@@H](O)[C@@H]4O)c2-c2cc3ccc2O)O[C@@H](CO)[C@@H](O)[C@@H]1O | 0.06 µg/mL (≈ 0.031 µM) | 0.12 µg/mL (≈ 0.062 µM) | 0.12 µg/mL (≈ 0.062 µM) | 0.03 µg/mL (≈ 0.0155 µM) | 89.6 mg/kg | 0.12 µg/mL (≈ 0.062 µM) | 0.08 mg/kg | 0.12 µg/mL (≈ 0.062 µM)
CC(=O)N[C@@H]1[C@H](O[C@@H]2c3ccc(c(Cl)c3)Oc3cc4cc(c3O[C@@H]3O[C@@H](CO)[C@@H](O)[C@H](O)[C@@H]3NC(=O)CCCCCCC(C)C)Oc3ccc(cc3Cl)C[C@H]3NC(=O)[C@H](N)c5ccc(O)c(c5)Oc5cc(O)cc(c5)[C@H](NC3=O)C(=O)N[C@H]4C(=O)N[C@H]3C(=O)N[C@@H]2C(=O)N[C@H](C(=O)NCc2ccccn2)c2cc(O)cc(O[C@H]4O[C@H](CO)[C@@H](O)[C@@H](O)[C@@H]4O)c2-c2cc3ccc2O)O[C@@H](CO)[C@@H](O)[C@@H]1O | 0.12 µg/mL (≈ 0.0609 µM) | 0.12 µg/mL (≈ 0.0609 µM) | 0.06 µg/mL (≈ 0.0305 µM) | 0.06 µg/mL (≈ 0.0305 µM) | 139 mg/kg | 0.12 µg/mL (≈ 0.0609 µM) | 0.08 mg/kg | 8 µg/mL (≈ 4.06 µM)
CC(=O)N[C@@H]1[C@H](O[C@@H]2c3ccc(c(Cl)c3)Oc3cc4cc(c3O[C@@H]3O[C@@H](CO)[C@@H](O)[C@H](O)[C@@H]3NC(=O)CCCCCCC(C)C)Oc3ccc(cc3Cl)C[C@H]3NC(=O)[C@H](N)c5ccc(O)c(c5)Oc5cc(O)cc(c5)[C@H](NC3=O)C(=O)N[C@H]4C(=O)N[C@H]3C(=O)N[C@@H]2C(=O)N[C@H](C(=O)NCCCCCCCN(C)C)c2cc(O)cc(O[C@H]4O[C@H](CO)[C@@H](O)[C@@H](O)[C@@H]4O)c2-c2cc3ccc2O)O[C@@H](CO)[C@@H](O)[C@@H]1O | 0.12 µg/mL (≈ 0.0594 µM) | 0.12 µg/mL (≈ 0.0594 µM) | 0.12 µg/mL (≈ 0.0594 µM) | 0.06 µg/mL (≈ 0.0297 µM) | > 300 mg/kg | 0.12 µg/mL (≈ 0.0594 µM) | 0.18 mg/kg | 0.5 µg/mL (≈ 0.248 µM)
CCN(CC)CCCNC(=O)[C@H]1NC(=O)[C@H]2NC(=O)[C@H](NC(=O)[C@@H]3NC(=O)[C@H]4NC(=O)[C@@H](Cc5ccc(c(Cl)c5)Oc5cc3cc(c5O[C@@H]3O[C@@H](CO)[C@@H](O)[C@H](O)[C@@H]3NC(=O)CCCCCCC(C)C)Oc3ccc(cc3Cl)[C@H]2O[C@@H]2O[C@@H](CO)[C@@H](O)[C@H](O)[C@@H]2NC(C)=O)NC(=O)[C@H](N)c2ccc(O)c(c2)Oc2cc(O)cc4c2)c2ccc(O)c(c2)-c2c(O[C@H]3O[C@H](CO)[C@@H](O)[C@@H](O)[C@@H]3O)cc(O)cc21 | 0.12 µg/mL (≈ 0.0602 µM) | 0.12 µg/mL (≈ 0.0602 µM) | 0.06 µg/mL (≈ 0.0301 µM) | 0.06 µg/mL (≈ 0.0301 µM) | 90 mg/kg | 0.12 µg/mL (≈ 0.0602 µM) | 0.05 mg/kg | 0.12 µg/mL (≈ 0.0602 µM)
CC(=O)N[C@@H]1[C@H](O[C@@H]2c3ccc(c(Cl)c3)Oc3cc4cc(c3O[C@@H]3O[C@@H](CO)[C@@H](O)[C@H](O)[C@@H]3NC(=O)CCCCCCC(C)C)Oc3ccc(cc3Cl)C[C@H]3NC(=O)[C@H](N)c5ccc(O)c(c5)Oc5cc(O)cc(c5)[C@H](NC3=O)C(=O)N[C@H]4C(=O)N[C@H]3C(=O)N[C@@H]2C(=O)N[C@H](C(=O)N(C)CCN(C)C)c2cc(O)cc(O[C@H]4O[C@H](CO)[C@@H](O)[C@@H](O)[C@@H]4O)c2-c2cc3ccc2O)O[C@@H](CO)[C@@H](O)[C@@H]1O | 0.06 µg/mL (≈ 0.0306 µM) | 0.06 µg/mL (≈ 0.0306 µM) | 0.06 µg/mL (≈ 0.0306 µM) | 0.06 µg/mL (≈ 0.0306 µM) | 90 mg/kg | 0.12 µg/mL (≈ 0.0611 µM) | 0.15 mg/kg | 0.25 µg/mL (≈ 0.127 µM)
CCN1CCCC1CNC(=O)[C@H]1NC(=O)[C@H]2NC(=O)[C@H](NC(=O)[C@@H]3NC(=O)[C@H]4NC(=O)[C@@H](Cc5ccc(c(Cl)c5)Oc5cc3cc(c5O[C@@H]3O[C@@H](CO)[C@@H](O)[C@H](O)[C@@H]3NC(=O)CCCCCCC(C)C)Oc3ccc(cc3Cl)[C@H]2O[C@@H]2O[C@@H](CO)[C@@H](O)[C@H](O)[C@@H]2NC(C)=O)NC(=O)[C@H](N)c2ccc(O)c(c2)Oc2cc(O)cc4c2)c2ccc(O)c(c2)-c2c(O[C@H]3O[C@H](CO)[C@@H](O)[C@@H](O)[C@@H]3O)cc(O)cc21 (stereo partly drawn) | 0.06 µg/mL (≈ 0.0302 µM) | 0.12 µg/mL (≈ 0.0603 µM) | 0.06 µg/mL (≈ 0.0302 µM) | 0.06 µg/mL (≈ 0.0302 µM) | 140 mg/kg | 0.12 µg/mL (≈ 0.0603 µM) | 0.1 mg/kg | 0.12 µg/mL (≈ 0.0603 µM)
